Laboratory results from the EternaBench riboswitch data.

Test system: MS2 coat protein
Assay: apparent Kd, MS2 coat protein; higher = weaker binding; RNA-MaP array; FMN 200 µM where present
Summary of the method: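 The apparent Kd is reported as the median of filtered per-cluster binding-curve fits. To get these curves, designs transcribed by stalled E. coli RNA polymerase on Illumina sequencing-chip clusters were titrated with SNAP-549-labelled MS2 coat protein from 0.7 or 1.5 nM, doubling to 3 µM. Titrations were run without and then with constant ligand in 100 mM Tris-HCl pH 7.5, 80 mM KCl, 4 mM MgCl2, BSA, DTT, yeast tRNA and Tween-20, and green signal was normalised to red-channel RNA signal and control-cluster median Fmax.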

[1] = designed as: ON switch for flavin mononucleotide, no ligand
[2] = ligand present: flavin mononucleotide, designed as: ON switch for flavin mononucleotide
[3] = designed as: OFF switch for flavin mononucleotide, no ligand
[4] = ligand present: flavin mononucleotide, designed as: OFF switch for flavin mononucleotide

## GAUCCGGUCAAGAGGAUUUUGGAGUGAGAAGGGAGGCUGCUACAUGAGGAUCACCCAUGUGAUACUCAGGAUAUUAGUCUACUA
[1]
  apparent Kd: 215 nM
[2]
  apparent Kd: 155 nM

## GAUCCUCGGUCAGGAUAUCCCGGCCGGCGGCCGGGAGAAGGGACAUGAGGAUCACCCAUGUUUCGGUCCUUACCCGCUUGGGUC
[3]
  apparent Kd: 34 nM
[4]
  apparent Kd: 37.1 nM

## GAUCCUUCUGUUAGGAUAUGCUACGGGCUUCCGCAGCAGAAGGAACAUGAGGAUCACCCAUGUCAAAUAAAAUC
[3]
  apparent Kd: 37.1 nM
[4]
  apparent Kd: 168 nM

## GAUCCUUCUGUUAGGAUAUGCUUCGGGCUUCCGCAGCAGAAGGAACAUGAGGAUCACCCAUGUCAAAUAAAAUC
[3]
  apparent Kd: 22.9 nM
[4]
  apparent Kd: 94.1 nM

## GAUCGGUGAGGAUAUACAUUUUAGCUCCUCGUAAAGCCAUGACAUGAGGAUCACCCAUGUAGAAGGUAUUGUGU
[3]
  apparent Kd: 22.3 nM
[4]
  apparent Kd: 20 nM

## GAUCUGACAGGAUAUACAUGAGGAUCACCCAUGUGCGAGCUAGCGAAAGCUAGCUUAGGUAGAAGGGUCAGAUC
[3]
  apparent Kd: 12.2 nM
[4]
  apparent Kd: 18.1 nM

## GAUGCUAUCGGAGGAUAUUCAUACCGGAAACGGACAUGAGGAUCACCCAUGUGGCGAAAGCCUUGGGAGAAGGCCGAUAGCAUC
[1]
  apparent Kd: 610 nM
[2]
  apparent Kd: 20.5 nM

## GAUUAACAUGAGGAUCACCCAUGUGAGGAUAUGGACUUGCCCACUUAACCAUUAGAGUCUAGAAGGCGCAUCUA
[3]
  apparent Kd: 29.4 nM
[4]
  apparent Kd: 25.5 nM

## GAUUCGGGAGGAUAUACAUGAGGAUCACCCAUGUGUUUUUUAUGUGUUAUGUUAUCAUGUAGAAGGUUUGGGUC
[3]
  apparent Kd: 151 nM
[4]
  apparent Kd: 195 nM

## GAUUGACAUGAGGAUCACCCAUGUGAGGAUAUCGGCCGGACCUUGUUAGCUUCCAUCGCGAGAAGGUACAUAGG
[3]
  apparent Kd: 18.9 nM
[4]
  apparent Kd: 18.4 nM

## GAUUGUUUUUAGAAGGUGCCGGCGAGAGCCGCAACAUGAGGAUCACCCAUGUGUCGGUGACGACGCAAGGAUAUGGAGGUGGUU
[1]
  apparent Kd: 217 nM
[2]
  apparent Kd: 108 nM

## GAUUUCUAAGGAUAUACUGAUGUUCCUAAGUCUAGCGGCUCACAUGAGGAUCACCCAUGUAGAAGGUGGAGGUU
[3]
  apparent Kd: 27.8 nM
[4]
  apparent Kd: 30.1 nM

## GCAAAACAUGAGGAUCACCCAUGUCAACAAAAUCAAGGAUAUGAGCCGGCAAUGCCAGCAUCAGAAGGUGAACCUU
[1]
  apparent Kd: 81.9 nM
[2]
  apparent Kd: 86.5 nM

## GCACAUUUGUAAGGAUAUACAACAUGAGGAUCACCCAUGUGUUGGAAUUUAGUAGAAGGUACAGACAUGAGGAUCACUUUUGUA
[1]
  apparent Kd: 174 nM
[2]
  apparent Kd: 102 nM

## GCACAUUUGUAAGGAUAUACUACAUGAGGAUCACCCAUGUGCAUGGAGAUUGUAGAAGGUACAGCAAUAUUGAUUAACGUUAUA
[1]
  apparent Kd: 134 nM
[2]
  apparent Kd: 77.2 nM

## GCACGAUAUCAGGAUAUGACUAGCUGCGGCUAGUCAGAAGGGAUGACAUGAGGAUCACCCAUGUGAUCACGUGC
[3]
  apparent Kd: 57.6 nM
[4]
  apparent Kd: 78.7 nM

## GCACGGUAUGUAGGAUAUGCAUAGCAUUGCUAUGCAGAAGGACAUGAGGAUCACCCAUGUAUGUAUUCCAUACUAAUCCCGUGU
[3]
  apparent Kd: 5.55 nM
[4]
  apparent Kd: 5.2 nM

## GCACUGGAUGUAGGAUAUCAGGACGAUAAGUCCUGAGAAGGACAUGAGGAUCACCCAUGUACACAAAACCAGUGCUAUAAUAUA
[3]
  apparent Kd: 13.7 nM
[4]
  apparent Kd: 18.8 nM

## GCACUGGAUGUAGGAUAUCAGGACGAUAAGUCCUGAGAAGGACAUGAGGAUCACCCAUGUGAAAAUUACCAGUGCAAUAAUAUA
[3]
  apparent Kd: 14.4 nM
[4]
  apparent Kd: 39.9 nM

## GCACUGGAUGUAGGAUAUCAGGACGAUAAGUCCUGAGAAGGACAUGAGGAUCACCCAUGUGCCUUAACCAGUGCAUAUAAUAUA
[3]
  apparent Kd: 12.9 nM
[4]
  apparent Kd: 17.3 nM

## GCACUUACGUUAGGAUAUGUAUCGGAAAACGAUACAGAAGGAAUAUGGGAACAUGAGGAUCACCCAUGUUCCUGAGACGAGUGC
[1]
  apparent Kd: 69.1 nM
[2]
  apparent Kd: 41.6 nM

## GCACUUAUAUUUGAACCGAUUCGAACAUGAGGAUCACCCAUGUAGGAUAUGCUAAAAGUUGUGAUGCAGAAGGACAUUAAGUGC
[3]
  apparent Kd: 5.44 nM
[4]
  apparent Kd: 6.74 nM

## GCAGAAAGUGUAGGAUAUAGAAAUUAGCGGAAACGCAAUACAUGAGGAUCACCCAUGUUUCCUCACUAGAAGGGCAAAAGCUGC
[3]
  apparent Kd: 16.8 nM
[4]
  apparent Kd: 14.1 nM

## GCAGACGUAGUGAGGAUAUGCUCUACCUCGGUAGAGCAGAAGGCACAUGAGGAUCACCCAUGUGAUUUUUCUGC
[3]
  apparent Kd: 40 nM
[4]
  apparent Kd: 573 nM

## GCAGCGUAUGUAGGAUAUCGGUCAGUUUCUGAUCGAGAAGGACAUGAGGAUCACCCAUGUAAAUUACCGACUCUGUCGGGCUGC
[3]
  apparent Kd: 6.64 nM
[4]
  apparent Kd: 8.6 nM

## GCAGCGUAUGUAGGAUAUCGGUCAGUUUCUGAUCGAGAAGGACAUGAGGAUCACCCAUGUAAAUUACCGACUUUGUCGGGUUGC
[3]
  apparent Kd: 10.2 nM
[4]
  apparent Kd: 20.1 nM

## GCAGCUAUUAUUAUACAUGAGGAUCACCCAUGUUACAUGUGUAAGGAUAUUGAAGUUUUUAUAAUCAAGAAGGUACUAUGCUGC
[1]
  apparent Kd: 14.4 nM
[2]
  apparent Kd: 9.33 nM

## GCAGGACAUGAGGAUCACCCAUGUUCAAAAUAUAGAGGAUAUGGAUACGGUAUAUCCGAACCAGAAGGCUACCUGC
[1]
  apparent Kd: 14.6 nM
[2]
  apparent Kd: 14 nM

## GCAGGACAUGAGGAUCACCCAUGUUCAAAAUAUUGAGGAUAUGGAUACGGUAUAUCCGAACCAGAAGGCAACCUGC
[1]
  apparent Kd: 20.5 nM
[2]
  apparent Kd: 17.1 nM

## GCAGGAUAAGUCAGGAUAUACCUAUGGAUACAUAGGUAGAAGGGACAUGAGGAUCACCCAUGUUACUCGCCUGC
[3]
  apparent Kd: 12.6 nM
[4]
  apparent Kd: 23.6 nM

## GCAGGAUAAGUGAGGAUAUACCUCUGGAUACAGAGGUAGAAGGCACAUGAGGAUCACCCAUGUCAUUCACCUGC
[3]
  apparent Kd: 13.3 nM
[4]
  apparent Kd: 24.2 nM

## GCAGGCGACCAGAAGGGUGACAUGAGGAUCACCCAUGUAGAUGUGUUCCCGCUUGGGAACCGUCCACAGGAUAUGGUUGGUUAU
[1]
  apparent Kd: 51.1 nM
[2]
  apparent Kd: 53.8 nM

## GCAGGUUAAGUAAGGAUAUACCUCUGGAAACAGAGGUAGAAGGUACAUGAGGAUCACCCAUGUUUCUCUUCUGC
[3]
  apparent Kd: 17.3 nM
[4]
  apparent Kd: 45.7 nM

## GCAGGUUAAGUCAGGAUAUACCUAUGGAUACAUAGGUAGAAGGGACAUGAGGAUCACCCAUGUGCCUCACCUGC
[3]
  apparent Kd: 18.3 nM
[4]
  apparent Kd: 63.1 nM

## GCAGUGCCAGCGGUACUGCCUCUAGCAGAAGGGUGACGAGACAUGAGGAUCACCCAUGUAGAGACACAGGAUAUGCACCAGCUU
[1]
  apparent Kd: 142 nM
[2]
  apparent Kd: 8.26 nM

## GCAGUGCGAGGAUAUACAUGAGGAUCACCCAUGUGAGAAUAAGAAGUGAGGAAGAAAAGUAGAAGGCGCGUUGG
[3]
  apparent Kd: 52.4 nM
[4]
  apparent Kd: 155 nM

## GCAUGGUAUGAGAAGGCAUAUUUAAUCUAACAUCAUGUUUACAUGAGGAUCACCCAUGUUACCAAUGAGGAUAUCAUACCGUGC
[3]
  apparent Kd: 9.67 nM
[4]
  apparent Kd: 9.8 nM

## GCAUGUGUAUAAGGAUAUGCAUCACUGAGAAAUUUAGUGAGGAAGAUCACAUGAGGAUCACCCAUGUAGAAGGUAUACACGUGC
[3]
  apparent Kd: 7.32 nM
[4]
  apparent Kd: 52.3 nM

## GCAUGUGUGUAAGGAUAUGCAUCACUGAGAAAUUUAGUGAGGAAGAUCACAUGAGGAUCACCCAUGUAGAAGGUACACACGUGG
[3]
  apparent Kd: 9.3 nM
[4]
  apparent Kd: 54.5 nM

## GCAUUUUAUGCAGGAUAUUGAAUUCGGAUUAAACAAGAAGGGCAUAACAUGAGGAUCACCCAUGUUUUAUAGGUAUCUAUGAAC
[3]
  apparent Kd: 53.1 nM
[4]
  apparent Kd: 116 nM

## GCCAACUUAUGAGGAUAUGGCACCUUAUUGGUGCCAGAAGGCAUGUCUAUUGACAUGAGGAUCACCCAUGUAUUAUAGUUGGCA
[1]
  apparent Kd: 715 nM
[2]
  apparent Kd: 159 nM

## GCCAACUUAUGAGGAUAUGGCACCUUAUUGGUGCCAGAAGGCAUGUGUAUUCACAUGAGGAUCACCCAUGUAUUAUAGUUGGCA
[1]
  apparent Kd: 498 nM
[2]
  apparent Kd: 48.1 nM

## GCCAGGGAUUCAGGAUAUAUUAGCCGAGGCCGCGUAGAAGGGAAAUCCUGACAUGAGGAUCACCCAUGUCGACCCGCCUUCCUA
[1]
  apparent Kd: 46.7 nM
[2]
  apparent Kd: 45.6 nM

## GCCAGUUAUGUAGGAUAUGCGCGGCGAGCCUGUGCAGAAGGACAUGAGGAUCACCCAUGUGUUGCGGUCUGAGUACUGAUCGCU
[3]
  apparent Kd: 30 nM
[4]
  apparent Kd: 221 nM

## GCCAUCGCAUGAGGAUAUGCUCCCGUUUCGGGAGCAGAAGGCAUGUCAUAAGACAUGAGGAUCACCCAUGUAGUUAAGAUGGCA
[1]
  apparent Kd: 723 nM
[2]
  apparent Kd: 32.5 nM

## GCCAUCGCAUGAGGAUAUGCUCCCGUUUCGGGAGCAGAAGGCAUGUCAUAAGACAUGAGGAUCACCCAUGUAGUUUAGAUGGCA
[1]
  apparent Kd: 234 nM
[2]
  apparent Kd: 11.1 nM

## GCCAUCGCAUGAGGAUAUGGCACCGUUUCGGUGCCAGAAGGCAUGUCUUAAGACAUGAGGAUCACCCAUGUAGUUAAGAUGGCA
[1]
  apparent Kd: 860 nM
[2]
  apparent Kd: 56.9 nM

## GCCAUCGUAUGAGGAUAUGGCACCGAAACGGUGCCAGAAGGCAUGUCGAUAGACAUGAGGAUCACCCAUGUAUUAUCGAUGGCA
[1]
  apparent Kd: 107 nM
[2]
  apparent Kd: 31.3 nM

## GCCGUAAAUGUGAGGAUAUACCUAUGGAUACAUAGGUAGAAGGCACAUGAGGAUCACCCAUGUUCUCAAUCGGC
[3]
  apparent Kd: 179 nM
[4]
  apparent Kd: 930 nM

## GCCGUGAUAGCAGGAUAUGCUCCGGUUGCUCAUACAUGAGGAUCACCCAUGUCACGUGCGGUGGUGCAGAAGGGUUGAAGCGAU
[1]
  apparent Kd: 764 nM
[2]
  apparent Kd: 209 nM

## GCCUAACAUGAGGAUCACCCAUGUAGUGGGUUGUUAGGAUAUGGGCGGCGUAACGCUGCACCAGAAGGAAUAGAAG
[1]
  apparent Kd: 865 nM
[2]
  apparent Kd: 504 nM

## GCCUAGCCCAGGCCCACGGCAUCACAGGAUAUGCCGAUAACAUGAGGAUCACCCAUGUCAACUCCGCAGAAGGGUGAUAUCGUG
[1]
  apparent Kd: 174 nM
[2]
  apparent Kd: 28.8 nM

## GCCUCACAUGAGGAUCACCCAUGUCAGGAUAUAGGAGACGGCAGAAAUCCUGCCAUCGCUAGAAGGGACUGGCA
[3]
  apparent Kd: 23.9 nM
[4]
  apparent Kd: 105 nM

## GCCUCAUAGUAGAAGGGACUUAGACAGUUAAGCAUCUUGUACAAUUAACAUGAGGAUCACCCAUGUCAGGAUAUACUAAGAGGC
[3]
  apparent Kd: 8.02 nM
[4]
  apparent Kd: 9.49 nM

## GCCUUAUCCGUCAGGAUAUACAGCCGCUAGUUGUUGUAGAAGGGACAUGAGGAUCACCCAUGUACGUACCAUUG
[3]
  apparent Kd: 20.3 nM
[4]
  apparent Kd: 30.7 nM
